pEC50: −log10 of the molar value. Activity calls are given as the source filed them. The calls are words filed in the database; no cut-off is given here.
Legend:
HUVEC [1] = assay: Cytoprotective activity against H2O2-induced cell injury in HUVEC assessed as inhibition of apoptosis by measuring necrotic cells at 10 uM pretreated for 24 hrs followed by H2O2-stimulation after 2 hrs by Annexin-V-APC/7AAD staining based flow cytometry (reference value: 0.45%); format: functional, Homo sapiens; design: scale not given: the % may be the effect or the level left
HUVEC [2] = assay: Cytoprotective activity against H2O2-induced cell injury in HUVEC assessed as inhibition of apoptosis by measuring viable cells at 10 uM pretreated for 24 hrs followed by H2O2-stimulation after 2 hrs by Annexin-V-APC/7AAD staining based flow cytometry (reference value: 53.8%); format: functional, Homo sapiens
HUVEC [3] = assay: Cytoprotective activity against H2O2-induced cell injury in HUVEC assessed as decrease in LDH release pretreated for 24 hrs followed by H2O2-stimulation after 2 hrs; format: functional, cell-based; conditions: Homo sapiens
Outline: (§1)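 Pretreatment 24 h at 0.1, 1 and 10 μM before 0.5 mM H2O2 for 2 h in HUVECs; LDH release, MDA content, SOD activity and NO secretion then measured.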

HUVEC [4] = assay: Cytoprotective activity against H2O2-induced cell injury in HUVEC assessed as increase in cell viability at 10 uM pretreated for 24 hrs followed by H2O2-stimulation after 2 hrs by MTT assay; format: functional, cell-based; conditions: Homo sapiens
HUVEC [5] = assay: Cytoprotective activity against H2O2-induced cell injury in HUVEC assessed as inhibition of apoptosis by measuring late apoptotic cells at 10 uM pretreated for 24 hrs followed by H2O2-stimulation after 2 hrs by Annexin-V-APC/7AAD staining based flow cytometry (reference value: 10.78%); format: functional, Homo sapiens; design: scale not given: the % may be the effect or the level left
HUVEC [6] = assay: Cytotoxicity against HUVEC assessed as increase in cell viability at 0.1 to 50 uM after 24 hrs by MTT assay relative to control; format: cell-based; conditions: human
Outline: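 Normal HUVECs incubated 24 h with 0.1−50 μM, no H2O2; viability by MTT assay; means ± SD, n = 3.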

HUVEC [7] = assay: Cytoprotective activity against H2O2-induced cell injury in HUVEC assessed as inhibition of apoptosis by measuring viable cells at 1 uM pretreated for 24 hrs followed by H2O2-stimulation after 2 hrs by Annexin-V-APC/7AAD staining based flow cytometry (reference value: 53.8%); format: functional, Homo sapiens
HUVEC [8] = assay: Effect on total ERK1/2 protein level in HUVEC at 0.1 to 10 uM pretreated for 24 hrs followed by H2O2-stimulation for 2 hrs by western blot analysis; format: cell-based; conditions: human
HUVEC [9] = assay: Cytoprotective activity against H2O2-induced cell injury in HUVEC assessed as inhibition of apoptosis by measuring late apoptotic cells at 0.1 uM pretreated for 24 hrs followed by H2O2-stimulation after 2 hrs by Annexin-V-APC/7AAD staining based flow cytometry (reference value: 10.78%); format: functional, Homo sapiens; design: scale not given: the % may be the effect or the level left
HUVEC [10] = assay: Effect on total JNK protein level in HUVEC at 0.1 to 10 uM pretreated for 24 hrs followed by H2O2-stimulation for 2 hrs by western blot analysis; format: cell-based; conditions: human
HUVEC [11] = assay: Cytoprotective activity against H2O2-induced cell injury in HUVEC assessed as inhibition of apoptosis by measuring necrotic cells at 1 uM pretreated for 24 hrs followed by H2O2-stimulation after 2 hrs by Annexin-V-APC/7AAD staining based flow cytometry (reference value: 0.45%); format: functional, Homo sapiens; design: scale not given: the % may be the effect or the level left
HUVEC [12] = assay: Cytoprotective activity against H2O2-induced cell injury in HUVEC assessed as inhibition of apoptosis by measuring late apoptotic cells at 1 uM pretreated for 24 hrs followed by H2O2-stimulation after 2 hrs by Annexin-V-APC/7AAD staining based flow cytometry (reference value: 10.78%); format: functional, Homo sapiens; design: scale not given: the % may be the effect or the level left
HUVEC [13] = assay: Cytoprotective activity against H2O2-induced cell apoptosis in HUVEC pretreated for 24 hrs followed by H2O2-stimulation for 2 hrs by Annexin-V-APC/7AAD staining based flow cytometry; format: functional; conditions: Homo sapiens
[14] = target: c-Jun N-terminal kinase, JNK (Homo sapiens) (UniProt P45983+P53779+P45984); assay: Inhibition of H2O2-induced JNK phosphorylation in HUVEC pretreated for 24 hrs followed by H2O2-stimulation after 2 hrs by western blot analysis
HUVEC [15] = assay: Cytoprotective activity against H2O2-induced cell injury in HUVEC assessed as cell survival at 0.1 uM pretreated for 24 hrs followed by H2O2-stimulation after 2 hrs by MTT assay (reference value: 60.21%); format: functional; conditions: Homo sapiens, read-out: Survival
HUVEC [16] = assay: Cytoprotective activity against H2O2-induced cell injury in HUVEC assessed as decrease in level of reactive oxygen species pretreated for 24 hrs followed by H2O2-stimulation after 2 hrs by DCFH-DA staining based fluorescence assay; format: functional; conditions: Homo sapiens
Outline: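 DCF fluorescence imaging in HUVECs with or without pretreatment, exposed to H2O2; intensity expressed as percentage of control group fluorescence; means ± SD, n = 3.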

HUVEC [17] = assay: Cytoprotective activity against H2O2-induced cell injury in HUVEC assessed as cell survival at 10 uM pretreated for 24 hrs followed by H2O2-stimulation after 2 hrs by MTT assay (reference value: 60.21%); format: functional; conditions: Homo sapiens, read-out: Survival
HUVEC [18] = assay: Cytoprotective activity against H2O2-induced cell injury in HUVEC assessed as decrease in MDA level pretreated for 24 hrs followed by H2O2-stimulation after 2 hrs; format: functional, cell-based; conditions: Homo sapiens; outline: as §1
HUVEC [19] = assay: Cytoprotective activity against H2O2-induced cell injury in HUVEC assessed as inhibition of apoptosis by measuring viable cells at 0.1 uM pretreated for 24 hrs followed by H2O2-stimulation after 2 hrs by Annexin-V-APC/7AAD staining based flow cytometry (reference value: 53.8%); format: functional, Homo sapiens
HUVEC [20] = assay: Cytoprotective activity against H2O2-induced cell injury in HUVEC assessed as cell survival at 1 uM pretreated for 24 hrs followed by H2O2-stimulation after 2 hrs by MTT assay (reference value: 60.21%); format: functional; conditions: Homo sapiens, read-out: Survival
HUVEC [21] = assay: Cytoprotective activity against H2O2-induced cell injury in HUVEC assessed as increase in SOD activity pretreated for 24 hrs followed by H2O2-stimulation after 2 hrs; format: functional, cell-based; conditions: Homo sapiens; outline: as §1
HUVEC [22] = assay: Cytoprotective activity against H2O2-induced cell injury in HUVEC assessed as level of reactive oxygen species by measuring fluorescence intensity at 0.1 to 10 uM pretreated for 24 hrs followed by H2O2-stimulation after 2 hrs by DCFH-DA staining based fluorescence assay (reference value: 3.3); format: functional, Homo sapiens
[23] = target: MAP kinase p38 (Homo sapiens) (UniProt O15264+Q15759+Q16539+P53778); assay: Inhibition of H2O2-induced p38 phosphorylation in HUVEC pretreated for 24 hrs followed by H2O2-stimulation after 2 hrs by western blot analysis
HUVEC [24] = assay: Cytoprotective activity against H2O2-induced cell injury in HUVEC assessed as increase in cell survival pretreated for 24 hrs followed by H2O2-stimulation after 2 hrs by MTT assay; format: functional, cell-based; conditions: Homo sapiens
Outline: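 MTT survival of H2O2-injured HUVECs after pretreatment at 10, 1, 0.1 and 0.01 μM; compared with H2O2-only model group; EC50 derived from concentration–response; means ± SD, n = 3.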

HUVEC [25] = assay: Cytoprotective activity against H2O2-induced cell injury in HUVEC assessed as inhibition of apoptosis by measuring early apoptotic cells at 1 uM pretreated for 24 hrs followed by H2O2-stimulation after 2 hrs by Annexin-V-APC/7AAD staining based flow cytometry (reference value: 34.96%); format: functional, Homo sapiens; design: scale not given: the % may be the effect or the level left
[26] = target: Mitogen-activated protein kinase; ERK1/ERK2 (Homo sapiens) (UniProt P27361+P28482); assay: Inhibition of H2O2-induced ERK1/2 phosphorylation in HUVEC pretreated for 24 hrs followed by H2O2-stimulation after 2 hrs by western blot analysis; format: protein assay
HUVEC [27] = assay: Cytoprotective activity against H2O2-induced cell injury in HUVEC assessed as inhibition of apoptosis by measuring early apoptotic cells at 10 uM pretreated for 24 hrs followed by H2O2-stimulation after 2 hrs by Annexin-V-APC/7AAD staining based flow cytometry (reference value: 34.96%); format: functional, Homo sapiens; design: scale not given: the % may be the effect or the level left
HUVEC [28] = assay: Cytoprotective activity against H2O2-induced cell injury in HUVEC assessed as increase in nitric oxide level pretreated for 24 hrs followed by H2O2-stimulation after 2 hrs by DAF-FM-DA probe based fluorescent imaging analysis; format: functional; conditions: Homo sapiens; outline: as §1
HUVEC [29] = assay: Cytoprotective activity against H2O2-induced cell injury in HUVEC assessed as cell survival at 0.01 uM pretreated for 24 hrs followed by H2O2-stimulation after 2 hrs by MTT assay (reference value: 60.21%); format: functional; conditions: Homo sapiens, read-out: Survival
HUVEC [30] = assay: Cytoprotective activity against H2O2-induced cell injury in HUVEC assessed as inhibition of apoptosis by measuring necrotic cells at 0.1 uM pretreated for 24 hrs followed by H2O2-stimulation after 2 hrs by Annexin-V-APC/7AAD staining based flow cytometry (reference value: 0.45%); format: functional, Homo sapiens; design: scale not given: the % may be the effect or the level left
HUVEC [31] = assay: Cytoprotective activity against H2O2-induced cell injury in HUVEC assessed as inhibition of apoptosis by measuring early apoptotic cells at 0.1 uM pretreated for 24 hrs followed by H2O2-stimulation after 2 hrs by Annexin-V-APC/7AAD staining based flow cytometry (reference value: 34.96%); format: functional, Homo sapiens; design: scale not given: the % may be the effect or the level left
HUVEC [32] = assay: Effect on total p38 MAPK protein level in HUVEC at 0.1 to 10 uM pretreated for 24 hrs followed by H2O2-stimulation for 2 hrs by western blot analysis; format: cell-based; conditions: human

Sequence of Mitogen-activated protein kinase; ERK1/ERK2 (Homo sapiens) (P27361 whole entry, looked up): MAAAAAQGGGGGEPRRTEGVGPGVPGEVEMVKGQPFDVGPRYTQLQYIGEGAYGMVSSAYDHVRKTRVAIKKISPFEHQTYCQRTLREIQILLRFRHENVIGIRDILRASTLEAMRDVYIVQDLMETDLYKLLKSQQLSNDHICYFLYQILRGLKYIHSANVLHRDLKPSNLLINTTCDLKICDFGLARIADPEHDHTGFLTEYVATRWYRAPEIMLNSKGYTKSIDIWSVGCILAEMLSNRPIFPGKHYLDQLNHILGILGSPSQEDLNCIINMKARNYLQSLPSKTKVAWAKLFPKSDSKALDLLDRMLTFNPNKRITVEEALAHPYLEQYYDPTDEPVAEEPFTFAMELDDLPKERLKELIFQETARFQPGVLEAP
Sequence of Mitogen-activated protein kinase; ERK1/ERK2 (Homo sapiens) (P28482 whole entry, looked up): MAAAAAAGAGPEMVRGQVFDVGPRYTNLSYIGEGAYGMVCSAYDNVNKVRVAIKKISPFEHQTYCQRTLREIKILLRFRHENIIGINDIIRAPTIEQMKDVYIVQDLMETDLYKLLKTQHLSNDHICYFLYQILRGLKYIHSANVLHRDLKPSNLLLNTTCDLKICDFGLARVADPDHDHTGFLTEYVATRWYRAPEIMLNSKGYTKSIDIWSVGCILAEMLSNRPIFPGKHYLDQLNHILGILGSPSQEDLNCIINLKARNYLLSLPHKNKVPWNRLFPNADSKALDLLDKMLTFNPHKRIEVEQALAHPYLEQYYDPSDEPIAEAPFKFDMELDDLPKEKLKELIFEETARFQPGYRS

Compound: C=C[C@]1(C)CC[C@@H](C(=C)COC(=O)/C=C/C(=O)OCC(=C)[C@@H]2CC[C@@](C)(C=C)[C@H](C(=C)C)C2)C[C@H]1C(=C)C
- Activity (HUVEC [1]): 2.69%
- Activity (HUVEC [2]): 71.78%
- Activity (HUVEC [3]): Dose-dependent effect
- Activity (HUVEC [4]): Active
- Activity (HUVEC [5]): 12.71%
- Activity (HUVEC [6]): > 90%
- Activity (HUVEC [7]): 68.31%
- Activity (HUVEC [8]): Non-Toxic
- Activity (HUVEC [9]): 10.22%
- Activity (HUVEC [10]): Non-Toxic
- Activity (HUVEC [11]): 0.18%
- Activity (HUVEC [12]): 7.92%
- Activity (HUVEC [13]): Dose-dependent effect
- inhibition [14]: Dose-dependent effect
- viability at 0.1 µM (HUVEC [15]): 76.7%
- Activity (HUVEC [16]): Dose-dependent effect
- viability at 10 µM (HUVEC [17]): 97%
- Activity (HUVEC [18]): Dose-dependent effect
- Activity (HUVEC [19]): 58.55%
- viability at 1 µM (HUVEC [20]): 85.5%
- Activity (HUVEC [21]): Dose-dependent effect
- Flu intensity (HUVEC [22]): 1.16 - 2.4
- inhibition [23]: Dose-dependent effect
- Activity (HUVEC [24]): Dose-dependent effect
- pEC50 (HUVEC [24]): 6.66
- Activity (HUVEC [25]): 23.59%
- inhibition [26]: Dose-dependent effect
- Activity (HUVEC [27]): 12.82%
- Activity (HUVEC [28]): Dose-dependent effect
- viability at 0.01 µM (HUVEC [29]): 65.5%
- Activity (HUVEC [30]): 0.3%
- Activity (HUVEC [31]): 30.92%
- Activity (HUVEC [32]): Non-Toxic

From ChEMBL document CHEMBL4004891, “Antioxidant Properties of Novel Dimers Derived from Natural β-Elemene through Inhibiting H2O2-Induced Apoptosis” (ACS Med Chem Lett, 2017)
